The source made the active and inactive calls.
Key:
[1] = Cytotoxicity against MDCK cells after 48 hrs by CellTiter96 aqueous non-radioactive cell proliferation assay; format: cell-based, Canis lupus familiaris; settings: dog
[2] = Half life in HCl/KCl solution at pH 1.3 by HPLC method; format: physicochemical
Procedure, shortened: (§1)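 A 20 mM DMSO stock was diluted to 1 mM in buffer (50 mM HCl/KCl pH 1.3, acetate pH 4.1, phosphate pH 7.4 at 50 or 10 mM, borate pH 9.1, glycine pH 9.2), rat plasma or […]. Mixtures were shaken at 1000 rpm, 37 °C, and sampled over time for reversed-phase HPLC (214 or 254 nm). Half-life came from a pseudo-first-order fit; remaining parent was assessed at 96 h. Three runs for ZA derivatives, single for GOC derivatives.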

[3] = Metabolic stability in […] assessed as parent compound remaining after 96 hrs by HPLC method; format: ADME, cell-free, Oryctolagus cuniculus; settings: rabbit, plasma; read-out: Stability
[4] = Drug uptake in MDCK cells at 100 uM after 48 hrs by LC-MS analysis; format: ADME, cell-based, Canis lupus familiaris; settings: dog
Procedure, shortened: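 MDCK cells (2.5×10^6, grown overnight) were exposed to compound at 100 µM final in 2% FBS medium for 48 h, with a DMSO mock. Cells were washed, lysed in RIPA, methanol-precipitated at −80 °C and filtered (10 kDa cutoff). Parent and hydrolysis product were quantified by LC–MS/MS against calibration curves (0.03–300 µM) spiked into mock lysate.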

[5] = Half life in glycine buffer at pH 9.2 by HPLC method; format: physicochemical; procedure, shortened: as §1
[6] = Half life in rabbit plasma by HPLC method; format: ADME, cell-free, Oryctolagus cuniculus; procedure, shortened: as §1
[7] = Chemical stability in HCl/KCl solution at pH 1.3 assessed as parent compound remaining after 96 hrs by HPLC method; format: physicochemical; settings: read-out: Stability; procedure, shortened: as §1
[8] = Half life in borate buffer at pH 9.1 by HPLC method; format: physicochemical; procedure, shortened: as §1
Influenza A virus [9] = experiment: Antiviral activity against Influenza A virus (A/WSN/1933(H1N1)) infected in MDCK cells expressing wild type neuraminidase assessed as protection against virus-induced cytopathic effect after 48 hrs by CellTiter96 aqueous non-radioactive cell proliferation assay; format: functional, organism-based
Procedure, shortened: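 Virus at 100 TCID50 was premixed with inhibitor at varied concentrations, then added to MDCK cells (1×10^5 cells/mL). Cells were held 48 h at 37 °C under 5% CO2. Cytopathic effect was read as MTS absorbance at 490 nm after 15 min. EC50 was taken from a curve fit of percent CPE versus concentration.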

Influenza A virus [10] = experiment: Antiviral activity against Influenza A virus (A/WSN/1933(H1N1)) infected in BALB/c mouse assessed as protection against virus-induced infection at 48 umol/kg/day administered via oral gavage for 5 days; format: functional, organism-based
Procedure, shortened: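 Female BALB/c mice (4–5 weeks old), 10 per group. Drug was given by oral gavage twice daily for 5 days at 48 μmol/kg/day. Intranasal challenge with 10 MLD50 of A/WSN/1933 (H1N1) 4 h after the first dose. PBS placebo on the same schedule. Survival was observed daily and compared by log-rank (Mantel–Cox) test.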

[11] = Half life in 10 mM phosphate buffer at pH 7.4 by HPLC method; format: physicochemical; procedure, shortened: as §1
[12] = Half life in 50 mM phosphate buffer at pH 7.4 by HPLC method; format: physicochemical; procedure, shortened: as §1
Influenza A virus [13] = experiment: Antiviral activity against Influenza A virus (A/WSN/1933(H1N1)) infected in BALB/c mouse assessed as increase in mouse survival rate at 2.4 umol/kg/day administered intranasally for 5 days and measured at day 21 relative to control; format: functional, organism-based
Procedure, shortened: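 Female BALB/c mice (4–5 weeks old), 10 per group. Drug was given by intranasal instillation twice daily for 5 days at 2.4 μmol/kg/day, with half the dose at each administration. Mice were infected intranasally with 10 MLD50 of A/WSN/1933 (H1N1) under zoletil anaesthesia, 4 h after the first dose. PBS placebo on the same schedule. Survival was followed daily and curves compared by log-rank test.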

[14] = Half life in rat plasma by HPLC method; format: ADME, cell-free; procedure, shortened: as §1
[15] = Chemical stability in acetate buffer at pH 4.1 assessed as parent compound remaining after 96 hrs by HPLC method; format: physicochemical; settings: read-out: Stability; procedure, shortened: as §1
[16] = Half life in acetate buffer at pH 4.1 by HPLC method; format: physicochemical; procedure, shortened: as §1
Influenza A virus [17] = experiment: Antiviral activity against Influenza A virus (A/WSN/1933(H1N1)) infected in BALB/c mouse assessed as mouse survival rate at 1.2 umol/kg/day administered intranasally for 5 days and measured at day 21 relative to control; format: functional; settings: inhaled or nasal
Influenza A virus [18] = experiment: Antiviral activity against Influenza A virus (A/WSN/1933(H1N1)) infected in BALB/c mouse assessed as increase in mouse survival rate at 1.2 umol/kg/day administered intranasally for 5 days and measured at day 21 relative to control; format: functional, organism-based
[19] = Half life in human serum at 16 mg; format: ADME, organism-based

CCCCCCCC(=O)/N=C(\N)N[C@H]1CC(C(=O)O)=C[C@@H](OC(CC)CC)[C@@H]1NC(C)=O
CC50 at 48 h [1]: > 100000 nM | half-life [2]: > 96 h | remaining at 96 h [3]: 55% | Drug uptake [4]: 1225 nM | half-life [5]: 22.4 h | half-life [6]: 96 h | remaining at 96 h [7]: > 75% | half-life [8]: 18.1 h | EC50 (Influenza A virus [9]): 1 nM | Activity (Influenza A virus [10]): Active

CCC(CC)O[C@@H]1C=C(C(=O)O)C[C@H](N/C(N)=N/C(=O)[C@@H](C)c2ccc3cc(OC)ccc3c2)[C@H]1NC(C)=O
CC50 at 48 h [1]: > 100000 nM | half-life [2]: > 96 h | remaining at 96 h [3]: 76% | half-life [5]: 81.4 h | half-life [6]: > 96 h | half-life [11]: 69.7 h | remaining at 96 h [7]: > 75% | half-life [8]: 76.7 h | half-life [12]: 64.9 h | EC50 (Influenza A virus [9]): 2 nM

CCCCCCCC(=O)/N=C(\N)N[C@H]1C=C(C(=O)O)O[C@@H]([C@H](O)[C@H](O)CO)[C@@H]1NC(C)=O
CC50 at 48 h [1]: > 100000 nM | Activity (Influenza A virus [13]): Active | half-life [2]: > 96 h | half-life [14]: 29.5 h | remaining at 96 h [15]: > 75% | half-life [16]: > 96 h | half-life [11]: 56.8 h | remaining at 96 h [7]: > 75% | half-life [8]: 26.1 h | half-life [12]: 39.2 h | survival at 1.2 µmol/kg (Influenza A virus [17]): 100% | EC50 (Influenza A virus [9]): 90 nM

CCC(CC)O[C@@H]1C=C(C(=O)O)C[C@H](NC(=N)N)[C@H]1NC(C)=O
CC50 at 48 h [1]: > 100000 nM | EC50 (Influenza A virus [9]): 7 nM

CCC(CC)O[C@@H]1C=C(P(=O)(O)O)C[C@H](N/C(N)=N/C(=O)CSc2ccc3ccccc3c2)[C@H]1NC(C)=O
EC50 (Influenza A virus [9]): 0.8 nM

CCC(CC)O[C@@H]1C=C(C(=O)O)C[C@H](N)[C@H]1NC(C)=O [OSELTAMIVIR CARBOXYLATE]
CC50 at 48 h [1]: > 100000 nM | EC50 (Influenza A virus [9]): 16 nM

CC(=O)N[C@H]1[C@H]([C@H](O)[C@H](O)CO)OC(C(=O)O)=C[C@@H]1NC(=N)N [ZANAMIVIR]
Activity (Influenza A virus [18]): Active | EC50 (Influenza A virus [9]): 27 nM

CC(=O)N[C@H]1[C@H]([C@H](O)[C@H](O)CO)OC(C(=O)O)=C[C@@H]1N=C(N)N [ZANAMIVIR]
CC50 at 48 h [1]: > 100000 nM | half-life [19]: 2 to 5 h

CCOC(=O)C1=C[C@@H](OC(CC)CC)[C@H](NC(C)=O)[C@@H](N)C1
Activity (Influenza A virus [10]): Active

COc1ccc2cc([C@H](C)C(=O)/N=C(\N)N[C@H]3C=C(C(=O)O)O[C@@H]([C@H](O)[C@H](O)CO)[C@@H]3NC(C)=O)ccc2c1
CC50 at 48 h [1]: > 100000 nM | half-life [14]: 67.7 h | half-life [11]: 67.2 h | survival at 1.2 µmol/kg (Influenza A virus [17]): 70% | EC50 (Influenza A virus [9]): 140 nM

CCC(CC)O[C@@H]1C=C(P(=O)(O)O)C[C@H](NC(=N)N)[C@H]1NC(C)=O
EC50 (Influenza A virus [9]): 3.8 nM

From ChEMBL document CHEMBL4152278 (Eur J Med Chem, 2018)
